The text below walks through data of ChEMBL document CHEMBL1137768, “Synthesis and in vitro anti Mycobacterium tuberculosis activity of a series of phthalimide derivatives” (Bioorg Med Chem, 2009).

≈ marks a conversion by molar mass, not a printed value.

Test [1] has as its system Mycobacterium tuberculosis. Briefly: Antimycobacterial activity against Mycobacterium tuberculosis H37Rv ATCC 27294 after 7 days by Microplate Alamar blue assay. It counts as functional. The note with it: H37Rv ATCC 27294, 168 h. In short, it runs like this: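 DMSO stocks diluted in Middlebrook 7H9 with OADC to final 0.15–250 µg/mL. Inoculum matched to McFarland No. 1, diluted 1:25, then added with compound in 96-well plates. Triplicates incubated 7 days at 37 °C, then resazurin added. Fluorescence read at 530/590 nm. MIC = lowest concentration giving 90% growth inhibition. Isoniazid standard run each time.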

Another test concerns J774. Briefly: Cytotoxicity against mouse J774 cells after 24 hrs. It counts as cell-based. To be noted: J774, 24 h. In short, it runs like this:
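J774 cells kept in RPMI with 10% FBS at 37 °C, 5% CO2, then seeded and allowed to adhere for 24 h. Exposed 24 h to compound at 625 down to 0.6 (twofold series). Resazurin added for 6 h and fluorescence read at 530/590 nm. IC50 taken as concentration giving 50% viability relative to control.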

In the case of `O=C1c2ccccc2C(=O)N1c1ccc(S(=O)(=O)c2ccc(N3C(=O)c4ccccc4C3=O)cc2)cc1`, the MIC in test [1] is over 250 µg/mL.

In test [1], `Cc1cc(C)nc(NS(=O)(=O)c2ccc(N3C(=O)c4ccccc4C3=O)cc2)n1` registered an MIC of over 250 µg/mL.

For the compound `Cc1cc(NS(=O)(=O)c2ccc(N3C(=O)c4ccccc4C3=O)cc2)no1`, the MIC in test [1] is 125 µg/mL (≈ 326 µM).

Take `N=C(N)NS(=O)(=O)c1ccc(N2C(=O)c3ccccc3C2=O)cc1`: 125 µg/mL (≈ 363 µM) was the least that counted as inhibitory in test [1] (MIC).

In test [1], `O=C1c2ccccc2C(=O)N1c1ccc(S(=O)(=O)Nc2ncccn2)cc1` gave an MIC of 3.9 µg/mL (≈ 10.3 µM). Further, half-maximal inhibition with J774 (IC50) required 312 µg/mL (≈ 822 µM).

Regarding `Nc1ccc(S(=O)(=O)c2ccc(N3C(=O)c4ccccc4C3=O)cc2)cc1`, the lowest concentration to inhibit growth in test [1] (MIC) was 7.8 µg/mL (≈ 20.6 µM). This compound gave a concentration for half-maximal inhibition (IC50) in the test with J774 of 312 µg/mL (≈ 826 µM).

The compound `NNC(=O)c1ccncc1` [ISONIAZID] came in with an MIC in test [1] of 0.02 µg/mL (≈ 0.146 µM).

Compound `COc1cnc(NS(=O)(=O)c2ccc(N3C(=O)c4ccccc4C3=O)cc2)nc1` came in with an MIC in test [1] of over 250 µg/mL.

On to `O=C(NN1C(=O)c2ccccc2C1=O)c1ccncc1`, for which 5 µg/mL (≈ 18.7 µM) was the least that counted as inhibitory in test [1] (MIC). In the test with J774, this compound gave an IC50 of 625 µg/mL (≈ 2340 µM).

Turning to `NS(=O)(=O)c1ccc(N2C(=O)c3ccccc3C2=O)cc1`, the MIC in test [1] is over 250 µg/mL.

In turn, `Cc1ccnc(NS(=O)(=O)c2ccc(N3C(=O)c4ccccc4C3=O)cc2)n1` registered an MIC in test [1] of over 250 µg/mL.

On to `O=C1c2ccccc2C(=O)N1c1ccc(S(=O)(=O)Nc2ccccn2)cc1`, for which the MIC in test [1] was over 250 µg/mL.

In general, MIC refers to the least concentration at which growth counts as inhibited. Low readings indicate a more susceptible organism, high ones a less susceptible organism. As a reminder, the IC50 is the concentration needed to halve the response being measured.
